Measured values as given in ChEMBL document CHEMBL2040750, “Hybrids of ravuconazole: synthesis and biological evaluation” (2012).
In brackets after ≈: the same amount, converted by molar mass. Activity calls are given as the source filed them. No cut-off for these calls is given here.

What was measured:
Format in all cases: functional
Bacillus subtilis [1] = test: Antibacterial activity Bacillus subtilis NCIM 2250 at 100 ug/disc by agar-well diffusion assay; conditions: for zone of inhibition at 100 µg/disc: read-out: DIZ
Summary of the method: (§1)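 Agar-well diffusion screen against standard strains. Zone of inhibition is the read-out. Chloramphenicol, nystatin and ravuconazole were run as positive controls.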

Candida albicans [2] = test: Antifungal activity Candida albicans NCIM 3471 at 100 ug/disc by agar-well diffusion assay; conditions: for zone of inhibition at 100 µg/disc: read-out: DIZ; summary of the method: as §1
Bacillus subtilis [3] = test: Antibacterial activity Bacillus subtilis NCIM 2250 after 24 hrs by NCCLS method
Summary of the method: (§2)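 Broth microdilution MIC per NCCLS. Compounds dissolved in DMSO, serially diluted in growth medium, incubated at 37 °C. Read at 24 h for bacteria and 24–72 h for fungi. MIC90 taken as the first well with about 90% growth reduction relative to the drug-free well.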

Candida albicans [4] = test: Antifungal activity Candida albicans NCIM 3471 after 24 to 72 hrs by NCCLS method; summary of the method: as §2
Aspergillus niger [5] = test: Antifungal activity Aspergillus niger NCIM 545 at 100 ug/disc by agar-well diffusion assay; conditions: for zone of inhibition at 100 µg/disc: read-out: DIZ; summary of the method: as §1
Escherichia coli [6] = test: Antibacterial activity Escherichia coli NCIM 2109 at 100 ug/disc by agar-well diffusion assay; conditions: for zone of inhibition at 100 µg/disc: read-out: DIZ; summary of the method: as §1
Staphylococcus aureus [7] = test: Antibacterial activity Staphylococcus aureus NCIM 2079 at 100 ug/disc by agar-well diffusion assay; conditions: for zone of inhibition at 100 µg/disc: read-out: DIZ; summary of the method: as §1
Pseudomonas aeruginosa [8] = test: Antibacterial activity Pseudomonas aeruginosa NCIM 2036 after 24 hrs by NCCLS method; summary of the method: as §2
Staphylococcus aureus [9] = test: Antibacterial activity Staphylococcus aureus NCIM 2079 after 24 hrs by NCCLS method; summary of the method: as §2
Escherichia coli [10] = test: Antibacterial activity Escherichia coli NCIM 2109 after 24 hrs by NCCLS method; summary of the method: as §2
Pseudomonas aeruginosa [11] = test: Antibacterial activity Pseudomonas aeruginosa NCIM 2036 at 100 ug/disc by agar-well diffusion assay; conditions: for zone of inhibition at 100 µg/disc: read-out: DIZ; summary of the method: as §1
Aspergillus niger [12] = test: Antifungal activity Aspergillus niger NCIM 545 after 24 to 72 hrs by NCCLS method; summary of the method: as §2

Row | Compound | diameter of the inhibition zone (DIZ) (Bacillus subtilis [1]) | diameter of the inhibition zone (DIZ) (Candida albicans [2]) | MIC (Bacillus subtilis [3]) | MIC (Candida albicans [4]) | zone of inhibition at 100 µg/disc (Aspergillus niger [5]) | zone of inhibition at 100 µg/disc (Escherichia coli [6]) | diameter of the inhibition zone (DIZ) (Staphylococcus aureus [7]) | MIC (Pseudomonas aeruginosa [8]) | MIC (Staphylococcus aureus [9]) | MIC (Escherichia coli [10]; NCIM 2109, 24 h) | diameter of the inhibition zone (DIZ) (Pseudomonas aeruginosa [11]) | MIC (Aspergillus niger [12]) | zone of inhibition at 100 µg/disc (Candida albicans [2]) | MIC (Pseudomonas aeruginosa [8]; NCIM 2036, 24 h) | zone of inhibition at 100 µg/disc (Pseudomonas aeruginosa [11]) | diameter of the inhibition zone (DIZ) (Aspergillus niger [5]) | diameter of the inhibition zone (DIZ) (Escherichia coli [6]) | zone of inhibition at 100 µg/disc (Staphylococcus aureus [7]) | MIC (Staphylococcus aureus [9]; NCIM 2079, 24 h) | MIC (Escherichia coli [10]) | other results
1 | O=[N+]([O-])c1ccc(-c2csc(N/N=C(/Cn3cncn3)c3ccc(F)cc3)n2)cc1 | inactive | inactive | inactive | inactive | 9.44 mm | 10.9 mm | inactive | inactive | inactive | > 64 µg/mL | inactive | > 64 µg/mL |  |  |  |  |  |  |  |  | 
2 | FC(F)(F)c1cc(/C(Cn2cncn2)=N\Nc2nc(-c3ccc(Cl)cc3)cs2)cc(C(F)(F)F)c1 | inactive |  | inactive | 32 µg/mL (≈ 60.3 µM) | 19.1 mm | 13.2 mm | inactive |  | inactive | > 64 µg/mL |  | 16 µg/mL (≈ 30.1 µM) | 17.6 mm | 32 µg/mL (≈ 60.3 µM) | 26.8 mm |  |  |  |  |  | 
3 | O=[N+]([O-])c1ccc(/C(Cn2cncn2)=N\Nc2nc(-c3ccc(Cl)cc3)cs2)cc1 |  | inactive |  | inactive |  |  |  | inactive |  |  | inactive | inactive |  |  |  | inactive | inactive | 14.2 mm | > 64 µg/mL | inactive | zone of inhibition at 100 µg/disc (Bacillus subtilis [1]): 15.8 mm; MIC (Bacillus subtilis [3]; NCIM 2250, 24 h): 64 µg/mL (≈ 145 µM)
4 | O=[N+]([O-])c1ccc(-c2csc(N/N=C(/Cn3cncn3)c3ccc(Br)cc3)n2)cc1 | inactive | inactive | inactive | inactive |  | 14 mm | inactive | inactive | inactive | > 64 µg/mL | inactive | inactive |  |  |  | inactive |  |  |  |  | 
5 | Clc1ccc(/C(Cn2cncn2)=N\Nc2nc(-c3ccc(Cl)cc3)cs2)cc1 | inactive |  | inactive | 32 µg/mL (≈ 74.5 µM) | 19.5 mm | 9.65 mm |  |  |  | > 64 µg/mL |  | 32 µg/mL (≈ 74.5 µM) | 20.4 mm | 16 µg/mL (≈ 37.3 µM) | 28.9 mm |  |  | 18.8 mm | 64 µg/mL (≈ 149 µM) |  | 
6 | Clc1ccc(-c2csc(N/N=C(/Cn3cncn3)c3ccc(Br)cc3)n2)cc1 |  |  |  | 64 µg/mL (≈ 135 µM) | 16.7 mm |  |  |  |  |  |  | 32 µg/mL (≈ 67.5 µM) | 16.2 mm | 32 µg/mL (≈ 67.5 µM) | 21.7 mm |  | inactive | 13.1 mm | > 64 µg/mL | inactive | zone of inhibition at 100 µg/disc (Bacillus subtilis [1]): 17.3 mm; MIC (Bacillus subtilis [3]; NCIM 2250, 24 h): 64 µg/mL (≈ 135 µM)
7 | O=[N+]([O-])c1ccc(/C(Cn2cncn2)=N\Nc2nc(-c3ccc(Br)cc3)cs2)cc1 | inactive | inactive | inactive | inactive |  | 11 mm | inactive |  | inactive | > 64 µg/mL |  | inactive |  | 64 µg/mL (≈ 132 µM) | 19.8 mm | inactive |  |  |  |  | 
8 | Fc1ccc(/C(Cn2cncn2)=N\Nc2nc(-c3ccc(Br)cc3)cs2)cc1 | inactive |  | inactive | 64 µg/mL (≈ 140 µM) | 15.8 mm |  | inactive |  | inactive | 64 µg/mL (≈ 140 µM) |  | 64 µg/mL (≈ 140 µM) | 14.8 mm | 32 µg/mL (≈ 70 µM) | 18.2 mm |  | inactive |  |  |  | 
9 | FC(F)(F)c1cc(/C(Cn2cncn2)=N\Nc2nc(-c3cc(C(F)(F)F)cc(C(F)(F)F)c3)cs2)cc(C(F)(F)F)c1 | inactive |  | inactive | 64 µg/mL (≈ 101 µM) | 15.2 mm | 13.1 mm | inactive | inactive | inactive |  | inactive | 32 µg/mL (≈ 50.6 µM) | 11.7 mm |  |  |  |  |  |  | inactive | 
